In ChEMBL document CHEMBL4732181, “Pyrazolo[3,4-d]pyrimidine-based dual EGFR T790M/HER2 inhibitors: Design, synthesis, structure-activity relationship and biological activity as potential antitumor and anticonvulsant agents” (Eur J Med Chem, 2021):
Activity calls are given as the source filed them. No cut-off for these calls is given here.

Tests used:
WI-38 = assay: Cytotoxicity against human WI-38 cells assessed as reduction in cell viability after 48 hrs by MTT assay; type: cell-based; conditions: WI-38, 48 h
Summary of the method: (§1)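 Cells from ATCC grown in DMEM with 10% FBS, insulin and 1% penicillin-streptomycin. Plated at 1.2-1.8 × 10,000 cells/well for 24 h, then exposed to compounds in DMSO vehicle for 48 h. MTT 0.5 mg/ml added for 2 h; absorbance read at 570 nm. Experiments run in triplicate.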

HCT-116 [1] = assay: Induction of cell cycle arrest in human HCT-116 cells assessed as cell accumulation at pre-G1 phase at IC50 concentration after 24 hrs by propidium iodide staining based flow cytometric analysis (reference value: 2.02%); type: functional
HCT-116 [2] = assay: Induction of cell cycle arrest in human HCT-116 cells assessed as cell accumulation at G1 phase at IC50 concentration after 24 hrs by propidium iodide staining based flow cytometric analysis (reference value: 46.95%); type: functional
HCT-116 [3] = assay: Induction of cell cycle arrest in human HCT-116 cells assessed as cell accumulation at S phase at IC50 concentration after 24 hrs by propidium iodide staining based flow cytometric analysis (reference value: 37.66%); type: functional
HCT-116 [4] = assay: Induction of cell cycle arrest in human HCT-116 cells assessed as cell accumulation at G2/M phase at IC50 concentration after 24 hrs by propidium iodide staining based flow cytometric analysis (reference value: 15.39%); type: functional
HCT-116 [5] = assay: Induction of cell cycle arrest in human HCT-116 cells assessed as cell increase in accumulation at G2/M phase at IC50 concentration after 24 hrs by propidium iodide staining based flow cytometric analysis; type: functional
HCT-116 [6] = assay: Induction of apoptosis in human HCT-116 cells assessed as early apoptotic cells at IC50 concentration after 24 hrs by annexin-V-FITC/PI staining based flow cytometric analysis (reference value: 0.34%); type: functional
HCT-116 [7] = assay: Induction of apoptosis in human HCT-116 cells assessed as late apoptotic cells at IC50 concentration after 24 hrs by annexin-V-FITC/PI staining based flow cytometric analysis (reference value: 1.31%); type: functional
HCT-116 [8] = assay: Induction of apoptosis in human HCT-116 cells assessed as increase in early apoptotic cells at IC50 concentration after 24 hrs by annexin-V-FITC/PI staining based flow cytometric analysis; type: functional
HCT-116 [9] = assay: Induction of apoptosis in human HCT-116 cells assessed as increase in late apoptotic cells at IC50 concentration after 24 hrs by annexin-V-FITC/PI staining based flow cytometric analysis; type: functional
HCT-116 [10] = assay: Induction of apoptosis in human HCT-116 cells assessed as increase in caspace-3 protein expression at IC50 concentration after 24 hrs by ELISA; type: functional
Summary of the method: (§2)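 Cells treated at IC50 for 24 h and lysed in cell extraction buffer. Lysate diluted in standard diluent buffer and human caspase-3, -7, -9, Bax and Bcl-2 quantified by immunoassay kit (pg/mL). Fold change calculated against untreated control cells.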

HCT-116 [11] = assay: Induction of apoptosis in human HCT-116 cells assessed as increase in caspace-7 protein expression at IC50 concentration after 24 hrs by ELISA; type: functional; summary of the method: as §2
HCT-116 [12] = assay: Induction of apoptosis in human HCT-116 cells assessed as increase in caspace-9 protein expression at IC50 concentration after 24 hrs by ELISA; type: functional; summary of the method: as §2
HCT-116 [13] = assay: Induction of apoptosis in human HCT-116 cells assessed as increase in Bax protein expression at IC50 concentration after 24 hrs by ELISA; type: functional; summary of the method: as §2
HCT-116 [14] = assay: Induction of apoptosis in human HCT-116 cells assessed as decrease in Bcl-2 protein expression at IC50 concentration after 24 hrs by ELISA; type: functional; summary of the method: as §2
HCT-116 [15] = assay: Induction of apoptosis in human HCT-116 cells assessed as increase in Bax/Bcl-2 ratio at IC50 concentration after 24 hrs by ELISA; type: functional, cell-based; summary of the method: as §2
[16] = molecular target: T1, Receptor tyrosine-protein kinase erbB-2 (Homo sapiens, UniProt P04626); assay: Inhibition of HER2 (unknown origin) at 10 uM relative to control
T1 sequence (P04626 whole entry): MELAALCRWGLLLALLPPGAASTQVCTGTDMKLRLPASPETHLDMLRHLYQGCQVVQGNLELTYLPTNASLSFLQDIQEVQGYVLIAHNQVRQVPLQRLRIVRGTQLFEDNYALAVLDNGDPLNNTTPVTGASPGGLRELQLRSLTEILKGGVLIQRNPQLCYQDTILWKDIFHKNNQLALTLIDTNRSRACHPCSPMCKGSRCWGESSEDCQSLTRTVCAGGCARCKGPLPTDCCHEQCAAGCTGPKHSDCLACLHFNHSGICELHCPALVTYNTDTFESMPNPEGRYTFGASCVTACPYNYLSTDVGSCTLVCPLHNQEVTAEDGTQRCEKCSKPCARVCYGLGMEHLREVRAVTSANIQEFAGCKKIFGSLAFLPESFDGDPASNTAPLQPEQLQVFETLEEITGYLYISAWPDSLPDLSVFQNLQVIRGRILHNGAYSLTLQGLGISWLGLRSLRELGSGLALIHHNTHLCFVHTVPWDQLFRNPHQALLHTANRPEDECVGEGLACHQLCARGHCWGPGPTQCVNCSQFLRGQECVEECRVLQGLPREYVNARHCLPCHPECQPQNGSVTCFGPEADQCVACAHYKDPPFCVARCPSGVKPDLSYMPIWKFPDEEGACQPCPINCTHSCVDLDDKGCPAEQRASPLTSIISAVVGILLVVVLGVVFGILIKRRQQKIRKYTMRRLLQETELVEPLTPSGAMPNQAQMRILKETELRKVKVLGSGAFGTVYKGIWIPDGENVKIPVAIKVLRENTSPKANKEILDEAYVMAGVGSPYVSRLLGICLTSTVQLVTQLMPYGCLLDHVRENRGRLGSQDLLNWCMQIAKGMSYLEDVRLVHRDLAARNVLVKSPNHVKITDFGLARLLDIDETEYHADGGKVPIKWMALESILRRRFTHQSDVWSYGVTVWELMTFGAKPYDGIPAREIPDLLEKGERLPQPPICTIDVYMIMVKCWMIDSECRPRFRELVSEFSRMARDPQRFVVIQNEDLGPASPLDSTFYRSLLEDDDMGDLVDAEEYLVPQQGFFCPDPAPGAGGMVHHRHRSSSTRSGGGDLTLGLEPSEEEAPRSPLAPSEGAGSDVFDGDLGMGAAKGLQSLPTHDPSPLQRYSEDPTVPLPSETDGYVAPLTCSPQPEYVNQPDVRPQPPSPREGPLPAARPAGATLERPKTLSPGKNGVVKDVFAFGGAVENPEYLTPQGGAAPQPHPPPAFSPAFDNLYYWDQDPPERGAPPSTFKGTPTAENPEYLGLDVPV
Summary of the method: (§3)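 Cell-free immunoassay kit measuring EGFR T790M/HER2 kinase inhibition. Percent inhibition screened at 10 µM. IC50 obtained from four concentrations (0.01-10 µM) by fitting E(%) = Emax/(1+[I]/ID50) to a dose-response curve. Mean of two independent replicates.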

[17] = molecular target: Epidermal growth factor receptor (Homo sapiens, UniProt P00533, T790M); assay: Inhibition of EGFR T790M mutant (unknown origin)
Epidermal growth factor receptor, sequence (P00533 25-1210 T790M limits assumed): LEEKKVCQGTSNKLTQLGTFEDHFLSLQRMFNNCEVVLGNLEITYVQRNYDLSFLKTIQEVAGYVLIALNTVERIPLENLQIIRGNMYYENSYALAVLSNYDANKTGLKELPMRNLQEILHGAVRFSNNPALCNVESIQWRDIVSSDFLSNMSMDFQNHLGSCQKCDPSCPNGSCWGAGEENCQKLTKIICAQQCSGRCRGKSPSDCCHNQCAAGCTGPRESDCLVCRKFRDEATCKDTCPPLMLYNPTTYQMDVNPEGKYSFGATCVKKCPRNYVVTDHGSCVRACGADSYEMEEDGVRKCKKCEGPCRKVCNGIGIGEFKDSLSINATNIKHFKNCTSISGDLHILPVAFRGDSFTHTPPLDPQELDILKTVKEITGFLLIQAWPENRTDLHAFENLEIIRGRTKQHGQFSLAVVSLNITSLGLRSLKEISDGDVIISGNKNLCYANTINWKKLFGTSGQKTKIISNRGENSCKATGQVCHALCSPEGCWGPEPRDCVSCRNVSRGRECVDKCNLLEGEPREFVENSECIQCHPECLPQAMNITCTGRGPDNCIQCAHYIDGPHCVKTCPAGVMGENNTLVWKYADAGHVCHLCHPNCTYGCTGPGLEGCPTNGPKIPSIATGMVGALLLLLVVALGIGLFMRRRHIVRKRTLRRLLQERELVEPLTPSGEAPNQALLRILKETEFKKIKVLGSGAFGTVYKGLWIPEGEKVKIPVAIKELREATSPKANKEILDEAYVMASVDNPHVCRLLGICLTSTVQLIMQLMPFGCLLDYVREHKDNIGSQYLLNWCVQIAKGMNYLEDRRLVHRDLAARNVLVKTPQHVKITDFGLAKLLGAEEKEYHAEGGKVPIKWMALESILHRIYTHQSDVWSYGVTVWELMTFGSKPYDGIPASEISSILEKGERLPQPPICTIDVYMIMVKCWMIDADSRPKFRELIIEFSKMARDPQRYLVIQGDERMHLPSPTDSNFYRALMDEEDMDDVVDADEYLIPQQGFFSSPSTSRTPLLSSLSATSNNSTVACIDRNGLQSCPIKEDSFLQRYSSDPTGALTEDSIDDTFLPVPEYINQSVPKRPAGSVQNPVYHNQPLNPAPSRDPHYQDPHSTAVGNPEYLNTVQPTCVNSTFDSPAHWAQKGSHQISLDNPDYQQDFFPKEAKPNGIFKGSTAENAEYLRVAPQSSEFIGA

[18] = molecular target: T1, Receptor tyrosine-protein kinase erbB-2; assay: Inhibition of HER2 (unknown origin); summary of the method: as §3
Mus musculus [19] = assay: Anticonvulsant activity against mouse model of LiCa/pilocarpine-induced status epilepticus assessed as mean power frequency at 20 mg/kg, po for 10 days by EEG method relative to control; type: functional; conditions: time 10 day
Summary of the method: (§4)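 Male mice (20-30 g), five per group, dosed orally once daily for 10 days. Status epilepticus was then induced with LiCa (3 mEq/kg i.p.), atropine sulfate (1 mg/kg i.p.) 30 min before pilocarpine, and pilocarpine HCl (300 mg/kg i.p.) 2 h after LiCa. Normal controls received oral distilled water. Comparators were untreated SE, phenytoin and lamotrigine. One-way ANOVA with Tukey post-hoc; mean ± SD.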

Mus musculus [20] = assay: Anticonvulsant activity against mouse model of LiCa/pilocarpine-induced status epilepticus assessed as spectral edge frequency at 20 mg/kg, po for 10 days by EEG method relative to control; type: functional; conditions: time 10 day; summary of the method: as §4
Mus musculus [21] = assay: Anticonvulsant activity against mouse model of LiCa/pilocarpine-induced status epilepticus assessed as total power at 20 mg/kg, po for 10 days by EEG method relative to control; type: functional; conditions: time 10 day; summary of the method: as §4
Mus musculus [22] = assay: Anticonvulsant activity against mouse model of LiCa/pilocarpine-induced status epilepticus assessed as amplitude at 20 mg/kg, po for 10 days by EEG method relative to control; type: functional; conditions: time 10 day; summary of the method: as §4
Mus musculus [23] = assay: Anticonvulsant activity against mouse model of LiCa/pilocarpine-induced status epilepticus assessed as amplitude density at 20 mg/kg, po for 10 days by EEG method relative to control; type: functional; conditions: time 10 day; summary of the method: as §4
Mus musculus [24] = assay: Anticonvulsant activity against mouse model of LiCa/pilocarpine-induced status epilepticus assessed as power pV2 at 20 mg/kg, po for 10 days by EEG method relative to control; type: functional; conditions: time 10 day; summary of the method: as §4
Mus musculus [25] = assay: Anticonvulsant activity against mouse model of LiCa/pilocarpine-induced status epilepticus assessed as total power density at 20 mg/kg, po for 10 days by EEG method relative to control; type: functional; conditions: time 10 day; summary of the method: as §4
Mus musculus [26] = assay: Anticonvulsant activity against mouse model of LiCa/pilocarpine-induced status epilepticus assessed as delta at 20 mg/kg, po for 10 days by EEG method relative to control; type: functional; conditions: time 10 day; summary of the method: as §4
Mus musculus [27] = assay: Anticonvulsant activity against mouse model of LiCa/pilocarpine-induced status epilepticus assessed as theta at 20 mg/kg, po for 10 days by EEG method relative to control; type: functional; conditions: time 10 day; summary of the method: as §4
Mus musculus [28] = assay: Anticonvulsant activity against mouse model of LiCa/pilocarpine-induced status epilepticus assessed as alpha at 20 mg/kg, po for 10 days by EEG method relative to control; type: functional; conditions: time 10 day; summary of the method: as §4
Mus musculus [29] = assay: Anticonvulsant activity against mouse model of LiCa/pilocarpine-induced status epilepticus assessed as MDA level in brain at 20 mg/kg, po for 10 days by calorimetric method relative to control; type: functional; conditions: time 10 day; summary of the method: as §4
Mus musculus [30] = assay: Anticonvulsant activity against mouse model of LiCa/pilocarpine-induced status epilepticus assessed as GSH level in brain at 20 mg/kg, po for 10 days by calorimetric method relative to control; type: functional; conditions: time 10 day; summary of the method: as §4
Mus musculus [31] = assay: Anticonvulsant activity against mouse model of LiCa/pilocarpine-induced status epilepticus assessed as GABA level in brain at 20 mg/kg, po for 10 days by ELISA relative to control; type: functional; conditions: time 10 day; summary of the method: as §4
Mus musculus [32] = assay: Anticonvulsant activity against mouse model of LiCa/pilocarpine-induced status epilepticus assessed as Glutamate level in brain at 20 mg/kg, po for 10 days by ELISA relative to control; type: functional; conditions: time 10 day; summary of the method: as §4
MCF7 = assay: Cytotoxicity against human MCF7 cells assessed as reduction in cell viability after 48 hrs by MTT assay; type: functional, cell-based; conditions: MCF7, 48 h; summary of the method: as §1

| inhibition [16] | IC50 [17] | IC50 [18] | SMILES | IC50 (WI-38) | Activity (Mus musculus [19]) | Activity (Mus musculus [20]) | Activity (Mus musculus [21]) | Activity (Mus musculus [22]) | Activity (Mus musculus [23]) | Activity (Mus musculus [24]) | Activity (Mus musculus [25]) | Activity (Mus musculus [26]) | Activity (Mus musculus [27]) | Activity (Mus musculus [28]) | Activity (Mus musculus [29]) | Activity (Mus musculus [30]) | Activity (Mus musculus [31]) | Activity (Mus musculus [32]) | also measured |
| --- | --- | --- | --- | --- | --- | --- | --- | --- | --- | --- | --- | --- | --- | --- | --- | --- | --- | --- | --- |
| 72.6% | 422 nM | 634 nM | Cc1ccc(C2=N/C(=C/c3ccc(Cl)cc3)C(=O)NN2C(=O)Cc2nc3c(c(C)nn3-c3ccccc3)c(=O)[nH]2)cc1 | 29.4 nM | -24.4% | -16.14% | 2.62% | 50.22% | 62.01% | 121.31% | 176.8% | 229.74% | 44.83% | 31.95% | -57.67% | 134.61% | 56.77% | -37.61% | Activity (HCT-116 [1]): 17.35%; Activity (HCT-116 [2]): 22.64%; Activity (HCT-116 [3]): 31.42%; Activity (HCT-116 [4]): 45.94%; fold change (FC) (HCT-116 [5]): 2.98; Activity (HCT-116 [6]): 10.37%; Activity (HCT-116 [7]): 2.72%; fold change (FC) (HCT-116 [8]): 30.79; fold change (FC) (HCT-116 [9]): 2; fold change (FC) (HCT-116 [10]): 18.5; fold change (FC) (HCT-116 [11]): 20; fold change (FC) (HCT-116 [12]): 16.5; fold change (FC) (HCT-116 [13]): 6.9; fold change (FC) (HCT-116 [14]): 3.8; Activity (HCT-116 [15]): Active |
| 54.5% |  | 11200 nM | Cc1ccc(C2=N/C(=C\c3ccc(Cl)cc3)C(=O)NN2C(=O)c2nc3c(c(C)nn3-c3ccccc3)c(=O)[nH]2)cc1 | 26.4 nM | -29.47% | -20.49% | 15.45% | 66.22% | 71.73% | 152.01% | 208.36% | 256.83% | 34.92% | 13.75% | -50.74% | 113.22% | 58.15% | -36.07% |  |
| 83.6% | 656 nM | 872 nM | Cc1nn(-c2ccccc2)c2nc(CC(=O)N3NC(=O)/C(=C\c4ccccc4)N=C3c3ccccc3)[nH]c(=O)c12 | 47.2 nM | -23.98% | -17.45% | 2.33% | 63.11% | 62.01% | 136.74% | 202.38% | 264.32% | 31.8% | 33.49% | -56.93% | 69.18% | 52.65% | -50.88% |  |
|  |  |  | Cc1nn(-c2ccccc2)c2nc(C(=O)N3NC(=O)/C(=C/c4ccc(Cl)cc4)N=C3c3ccccc3)[nH]c(=O)c12 | 31.8 nM | -27.57% | -17.28% | 19.53% | 76% | 77.2% | 134.23% | 202.67% | 270.93% | 34.07% | 18.91% | -53.49% | 174.47% | 74.77% | -50.65% | IC50 (MCF7): 44.3 nM |
|  |  |  | COc1ccc(/C=C2\N=C(c3ccccc3)N(C(=O)c3nc4c(c(C)nn4-c4ccccc4)c(=O)[nH]3)NC2=O)cc1 | 97.7 nM | -48.49% | -25.28% | 30.61% | 99.56% | 88.15% | 230.03% | 265.27% | 368.94% | 29.32% | -5.51% | -54.04% | 141.33% | 68.66% | -76.21% |  |
